Assay results of several laboratories.
Compare with care: the assays were run in different laboratories.
CYP2C19: Cytochrome P450 2C19 (CYP2C19, Homo sapiens, UniProt P33261)

Compound | tested on | assay | test system | conditions | endpoint | result
N=C(N)NCc1ccc(NC(=O)c2ccc(C(=O)Nc3cnc(C4=CCN(C(=N)N)CC4)cn3)cc2)cc1 | NIH3T3 | cell growth or viability, MTS | – | 24 h | CC50 | > 585 µM
COc1cc2c3c(n(CCCN4CCOCC4)c(=O)c2cc1OC)-c1cc2c(cc1C3=O)OCO2 | – | – | male beagle dog, plasma | intravenous, 10 mg/m², infusion | Cmax | 106 ng/mL
[11CH3]Oc1cccc(CCc2cc(O)c(=O)[nH]n2)c1 | ATP-dependent translocase ABCB1 (Abcb1a, Mus musculus, UniProt P21447) | – | mouse, brain | 30 min | tracer uptake | 0.23 %ID/g
N=C(N)NCc1ccc(NC(=O)C23CCC(C(=O)Nc4ccc(C5=CCN(C(=N)N)CC5)cc4)(CC2)CC3)cc1 | NIH3T3 | cell growth or viability, MTS | – | 24 h | CC50 | 439 µM
NC(=O)C1CCCN1C(=O)Cc1ccc(N(CCCO)Cc2cnc3nc(N)nc(N)c3n2)cc1 (stereo not shown) | CYP2C19 | enzyme activity, inhibitor, luciferase | – | 10 µM | inhibition | -4.55%
N=C(N)N1CC=C(c2coc(C(=O)Nc3ccc(C4=CCN(C(=N)N)CC4)c(F)c3)c2)CC1 | NIH3T3 | cell growth or viability, MTS | – | 24 h | CC50 | 68 µM
C[C@@H]1C[C@@H](c2ccc(Br)cc2)c2c(cc3ccccn23)C(=O)O1 (racemic) | HFF-1 | cell growth or viability, resazurin | – | 72 h | CC50 | > 100 µM
COC(=O)C1CCN(C(=O)c2ccc(SCc3cnc4nc(N)nc(N)c4n3)nc2)CC1 | CYP2C19 | enzyme activity, inhibitor, luciferase | – | 10 µM | inhibition | -2.45%
C[C@@H](Cn1ccc(-c2ccc(C#N)c(Cl)c2)n1)NC(=O)c1cc([C@@H](C)O)[nH]n1 | UDP-glucuronosyltransferase 1A4 (UGT1A4, Homo sapiens, UniProt P22310) | enzyme activity, inhibitor | human, liver microsomes | – | IC50 | > 100 µM
COC(=O)C1CCN(C(=O)c2ccc(N(CCCO)Cc3cnc4nc(N)nc(N)c4n3)cc2)CC1 | CYP2C19 | enzyme activity, inhibitor, luciferase | – | 10 µM | inhibition | -9.48%
C=CC(=O)N1CC2CC(n3nc(-c4ccc(C(=O)Nc5ccccn5)cc4)c4c(N)ncnc43)CC2C1 (stereo not shown) | – | – | male Wistar rat, plasma | oral, 10 mg/kg | Tmax | 2 h
COC(=O)C1CCN(C(=O)c2ccc(NCc3cnc4nc(N)nc(N)c4n3)cn2)CC1 | CYP2C19 | enzyme activity, inhibitor, luciferase | – | 10 µM | inhibition | -1.34%
O=C(Nc1c2c(cc3c1CCC3)CCC2)NS(=O)(=O)/C=C/c1nccs1 | CYP2C19 | enzyme activity, inhibitor | human, liver microsomes | 10 µM, pH 7.4 | inhibition | 10.7%
